Experimental data from ChEMBL document CHEMBL5058577, “EUbOPEN Chemogenomics Library 2 (Multiplex)” (2022).

System: Fibroblast
Test: Multiplex assay against human fibroblast
Assay type: toxicity, cell-based
Procedure, shortened: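 Cells were classed with CellPathfinder machine-learning gating, first as Hoechst high-intensity objects or normal cells, then (normal cells) as healthy, pyknosed or fragmented nuclei, and finally (pyknosed cells) as mitotic or apoptotic. Staining of live cells at seeding used Hoechst33342, BioTracker Green Microtubule Cytoskeleton Dye, MitoTracker Red and Annexin V Alexa Fluor 680, with imaging on a CQ1 microscope at 37°C and 5% CO2 after compound addition. Tubulin, mitochondrial-mass and membrane-permeability phenotypes are per cents of healthy-nucleus cells.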

[1] = 12 h, 1 µM, compound concentration 1 uM, replicate 1
[2] = 12 h, 1 µM, compound concentration 1 uM, replicate 2
[3] = 12 h, 10 µM, compound concentration 10 uM, replicate 1
[4] = 12 h, 10 µM, compound concentration 10 uM, replicate 2
[5] = 24 h, 1 µM, compound concentration 1 uM, replicate 1
[6] = 24 h, 1 µM, compound concentration 1 uM, replicate 2
[7] = 24 h, 10 µM, compound concentration 10 uM, replicate 1
[8] = 24 h, 10 µM, compound concentration 10 uM, replicate 2
[9] = 48 h, 1 µM, compound concentration 1 uM, replicate 1
[10] = 48 h, 1 µM, compound concentration 1 uM, replicate 2
[11] = 48 h, 10 µM, compound concentration 10 uM, replicate 1
[12] = 48 h, 10 µM, compound concentration 10 uM, replicate 2

With `C[C@@H]1C[C@H]2[C@@H]3CCC4=CC(=O)C=C[C@]4(C)[C@@]3(F)[C@@H](O)C[C@]2(C)[C@@]1(O)C(=O)CO` [DEXAMETHASONE] the “Population Apoptotic (%)” value [1] was 62%, the “Population Fragmented Nuclei (%)” value [1] was 18% and the “Population Healthy Nuclei (%)” value [1] was 66%. For the same compound, the “Population Hoechst High Intensity Objects (%)” value [1] was 7%, the “Population Membrane Permeable-Phenotype (%)” value [1] was 0% and the “Population Mitochondria Different-Phenotype (%)” value [1] was 2%. The “Population Mitotic Cells (%)” value [1] was 37%, the “Population Normal (%)” value [1] was 92% and the “Population Pyknosed Nuclei (%)” value [1] was 15%. For the same compound, the “Population Tubulin-Different-Phenotype (%)” value [1] was 26%, the “Population Apoptotic (%)” value [2] was 38% and the “Population Fragmented Nuclei (%)” value [2] was 30%. For the same compound, the “Population Healthy Nuclei (%)” value [2] was 48%, the “Population Hoechst High Intensity Objects (%)” value [2] was 3% and the “Population Membrane Permeable-Phenotype (%)” value [2] was 9%. For the same compound, the “Population Mitochondria Different-Phenotype (%)” value [2] was 4%, the “Population Mitotic Cells (%)” value [2] was 61% and the “Population Normal (%)” value [2] was 96%. The “Population Pyknosed Nuclei (%)” value [2] was 20%, the “Population Tubulin-Different-Phenotype (%)” value [2] was 52% and the “Population Apoptotic (%)” value [3] was 35%. The “Population Fragmented Nuclei (%)” value [3] was 20%, the “Population Healthy Nuclei (%)” value [3] was 65% and the “Population Hoechst High Intensity Objects (%)” value [3] was 2%. The “Population Membrane Permeable-Phenotype (%)” value [3] was 1%, the “Population Mitochondria Different-Phenotype (%)” value [3] was 5% and the “Population Mitotic Cells (%)” value [3] was 65%. The “Population Normal (%)” value [3] was 98%, the “Population Pyknosed Nuclei (%)” value [3] was 13% and the “Population Tubulin-Different-Phenotype (%)” value [3] was 22%. For the same compound, the “Population Apoptotic (%)” value [4] was 30%, the “Population Fragmented Nuclei (%)” value [4] was 24% and the “Population Healthy Nuclei (%)” value [4] was 52%. The “Population Hoechst High Intensity Objects (%)” value [4] was 6%, the “Population Membrane Permeable-Phenotype (%)” value [4] was 4% and the “Population Mitochondria Different-Phenotype (%)” value [4] was 2%. For the same compound, the “Population Mitotic Cells (%)” value [4] was 69%, the “Population Normal (%)” value [4] was 93% and the “Population Pyknosed Nuclei (%)” value [4] was 23%. For the same compound, the “Population Tubulin-Different-Phenotype (%)” value [4] was 53%, the “Population Apoptotic (%)” value [5] was 48% and the “Population Fragmented Nuclei (%)” value [5] was 14%. The “Population Healthy Nuclei (%)” value [5] was 68%, the “Population Hoechst High Intensity Objects (%)” value [5] was 5% and the “Population Membrane Permeable-Phenotype (%)” value [5] was 1%. For the same compound, the “Population Mitochondria Different-Phenotype (%)” value [5] was 3%, the “Population Mitotic Cells (%)” value [5] was 52% and the “Population Normal (%)” value [5] was 94%. For the same compound, the “Population Pyknosed Nuclei (%)” value [5] was 17%, the “Population Tubulin-Different-Phenotype (%)” value [5] was 26% and the “Population Apoptotic (%)” value [6] was 31%. For the same compound, the “Population Fragmented Nuclei (%)” value [6] was 29%, the “Population Healthy Nuclei (%)” value [6] was 50% and the “Population Hoechst High Intensity Objects (%)” value [6] was 6%. The “Population Membrane Permeable-Phenotype (%)” value [6] was 4%, the “Population Mitochondria Different-Phenotype (%)” value [6] was 1% and the “Population Mitotic Cells (%)” value [6] was 68%. The “Population Normal (%)” value [6] was 93%, the “Population Pyknosed Nuclei (%)” value [6] was 19% and the “Population Tubulin-Different-Phenotype (%)” value [6] was 53%. The “Population Apoptotic (%)” value [7] was 42%, the “Population Fragmented Nuclei (%)” value [7] was 15% and the “Population Healthy Nuclei (%)” value [7] was 65%. The “Population Hoechst High Intensity Objects (%)” value [7] was 3%, the “Population Membrane Permeable-Phenotype (%)” value [7] was 1% and the “Population Mitochondria Different-Phenotype (%)” value [7] was 6%. For the same compound, the “Population Mitotic Cells (%)” value [7] was 57%, the “Population Normal (%)” value [7] was 96% and the “Population Pyknosed Nuclei (%)” value [7] was 18%. For the same compound, the “Population Tubulin-Different-Phenotype (%)” value [7] was 22%, the “Population Apoptotic (%)” value [8] was 30% and the “Population Fragmented Nuclei (%)” value [8] was 30%. The “Population Healthy Nuclei (%)” value [8] was 44%, the “Population Hoechst High Intensity Objects (%)” value [8] was 6% and the “Population Membrane Permeable-Phenotype (%)” value [8] was 10%. For the same compound, the “Population Mitochondria Different-Phenotype (%)” value [8] was 2%, the “Population Mitotic Cells (%)” value [8] was 69% and the “Population Normal (%)” value [8] was 93%. The “Population Pyknosed Nuclei (%)” value [8] was 24%, the “Population Tubulin-Different-Phenotype (%)” value [8] was 45% and the “Population Apoptotic (%)” value [9] was 46%. For the same compound, the “Population Fragmented Nuclei (%)” value [9] was 22%, the “Population Healthy Nuclei (%)” value [9] was 52% and the “Population Hoechst High Intensity Objects (%)” value [9] was 6%. The “Population Membrane Permeable-Phenotype (%)” value [9] was 2%, the “Population Mitochondria Different-Phenotype (%)” value [9] was 4% and the “Population Mitotic Cells (%)” value [9] was 53%. For the same compound, the “Population Normal (%)” value [9] was 93%, the “Population Pyknosed Nuclei (%)” value [9] was 24% and the “Population Tubulin-Different-Phenotype (%)” value [9] was 34%. The “Population Apoptotic (%)” value [10] was 37%, the “Population Fragmented Nuclei (%)” value [10] was 38% and the “Population Healthy Nuclei (%)” value [10] was 46%. For the same compound, the “Population Hoechst High Intensity Objects (%)” value [10] was 4%, the “Population Membrane Permeable-Phenotype (%)” value [10] was 4% and the “Population Mitotic Cells (%)” value [10] was 62%. For the same compound, the “Population Normal (%)” value [10] was 95%, the “Population Pyknosed Nuclei (%)” value [10] was 14% and the “Population Tubulin-Different-Phenotype (%)” value [10] was 53%. For the same compound, the “Population Apoptotic (%)” value [11] was 50%, the “Population Fragmented Nuclei (%)” value [11] was 22% and the “Population Healthy Nuclei (%)” value [11] was 55%. The “Population Hoechst High Intensity Objects (%)” value [11] was 4%, the “Population Membrane Permeable-Phenotype (%)” value [11] was 0% and the “Population Mitochondria Different-Phenotype (%)” value [11] was 7%. For the same compound, the “Population Mitotic Cells (%)” value [11] was 50%, the “Population Normal (%)” value [11] was 95% and the “Population Pyknosed Nuclei (%)” value [11] was 22%. For the same compound, the “Population Tubulin-Different-Phenotype (%)” value [11] was 19%, the “Population Apoptotic (%)” value [12] was 37% and the “Population Fragmented Nuclei (%)” value [12] was 36%. The “Population Healthy Nuclei (%)” value [12] was 43%, the “Population Hoechst High Intensity Objects (%)” value [12] was 7% and the “Population Membrane Permeable-Phenotype (%)” value [12] was 10%. The “Population Mitochondria Different-Phenotype (%)” value [12] was 0%, the “Population Mitotic Cells (%)” value [12] was 62% and the “Population Normal (%)” value [12] was 92%. The “Population Pyknosed Nuclei (%)” value [12] was 20% and the “Population Tubulin-Different-Phenotype (%)” value [12] was 39%.
